Test results taken from ChEMBL document CHEMBL5236662, “Synthesis and biological evaluation of tert-butyl ester and ethyl ester prodrugs of L-γ-methyleneglutamic acid amides for cancer” (Bioorg Med Chem, 2023).
pIC50: −log10 of the molar value.

Assays:
[1] = Antiproliferative activity against human BNC6 cells assessed as inhibition of cell growth incubated for 72 hrs by CCK-8 assay; format: functional, cell-based; conditions: BNC6, 72 h
Summary of the method: (§1)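 Primary patient-derived glioblastoma lines were grown in RPMI 1640 with 10% FBS. Cells were seeded at 3,000 per well and dosed 24 h later at 10, 50, 100, 200 and 300 μM for 24 or 72 h, with BiCNU as control. CCK-8 was added and OD450 read after 2 h at 37 °C. Data are % cell survival, from 3 independent replicates.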

[2] = Antiproliferative activity against human BNC3 cells assessed as inhibition of cell growth incubated for 72 hrs by CCK-8 assay; format: functional, cell-based; conditions: BNC3, 72 h; summary of the method: as §1
MCF7 [3] = assay: Antiproliferative activity against human MCF7 cells assessed as inhibition of cell growth incubated for 72 hrs by Hoechst 33342/propidium iodide staining based fluorescence analysis; format: functional; conditions: MCF7, 72 h
MDA-MB-231 = assay: Antiproliferative activity against human MDA-MB-231 cells assessed as inhibition of cell growth incubated for 72 hrs by Hoechst 33342/propidium iodide staining based fluorescence analysis; format: functional; conditions: MDA-MB-231, 72 h
MCF-10A [4] = assay: (§2) Cytotoxicity against human MCF-10A cells assessed as inhibition of cell growth incubated for 72 hrs by Hoechst 33342/propidium iodide staining based fluorescence analysis; format: toxicity; conditions: mcf-10a
SK-BR-3 = assay: Antiproliferative activity against human SK-BR-3 cells assessed as inhibition of cell growth incubated for 72 hrs by Hoechst 33342/propidium iodide staining based fluorescence analysis; format: functional; conditions: SK-BR-3, 72 h
[5] = as §2; format: toxicity; conditions: human, MCF-10A cells
[6] = (§3) Cytotoxicity against human MCF-10A cells assessed as inhibition of cell growth incubated for 24 hrs by Hoechst 33342/propidium iodide staining based fluorescence analysis; format: toxicity; conditions: human, MCF-10A cells
[7] = Antiproliferative activity against human WSU-HN30 cells assessed as inhibition of cell growth incubated for 72 hrs by CCK-8 assay; format: functional, cell-based; conditions: WSU-HN30, 72 h
Summary of the method: (§4)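 Radiotherapy-resistant HNSCC lines were used: HN30 from pharynx SCC and HN31 from a lymph-node metastasis of the same patient. Cells in RPMI 1640 with 10% FBS were seeded at 3,000 per well and treated 24 h later with 10–300 μM (5 levels) for 24 or 72 h, with cisplatin as control. CCK-8 was read at OD450 after 2 h. Data are % survival, n = 3 independent experiments.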

WSU-HN30 = assay: Antiproliferative activity against human WSU-HN30 cells assessed as suppression of cell growth incubated for 24 to 72 hrs by CCK-8 assay; format: functional, cell-based; conditions: dose 10-300 µM, time 24-72 hrs; summary of the method: as §4
[8] = Antiproliferative activity against human WSU-HN31 cells assessed as inhibition of cell growth incubated for 72 hrs by CCK-8 assay; format: functional, cell-based; conditions: WSU-HN31, 72 h; summary of the method: as §4
BNC3 = assay: Antiproliferative activity against human BNC3 cells assessed as suppression of cell growth incubated for 24 to 72 hrs by CCK-8 assay; format: functional, cell-based; conditions: dose 10-300 µM, time 24-72 hrs; summary of the method: as §1
BNC6 = assay: Antiproliferative activity against human BNC6 cells assessed as suppression of cell growth incubated for 24 to 72 hrs by CCK-8 assay; format: functional, cell-based; conditions: dose 10-300 µM, time 24-72 hrs; summary of the method: as §1
WSU-HN31 = assay: Antiproliferative activity against human WSU-HN31 cells assessed as suppression of cell growth incubated for 24 to 72 hrs by CCK-8 assay; format: functional, cell-based; conditions: dose 10-300 µM, time 24-72 hrs; summary of the method: as §4
MCF-10A [9] = assay: as §3; format: toxicity; conditions: mcf-10a
MCF7 [10] = assay: Antiproliferative activity against human MCF7 cells assessed as inhibition of cell growth incubated for 24 hrs by Hoechst 33342/propidium iodide staining based fluorescence analysis; format: functional; conditions: MCF7, 24 h

Row | Structure (SMILES) | pIC50 (MCF7 [3]) | pIC50 (MDA-MB-231) | pIC50 (SK-BR-3) | IC50 at 72 h [5] [µM] | other results
1 | O=NN(CCCl)C(=O)NCCCl [CARMUSTINE] |  |  |  |  | pIC50 [1]: 3.80; pIC50 [2]: 3.80
2 | C=C(C[C@H](NC(=O)OC(C)(C)C)C(=O)OC(C)(C)C)C(=O)Nc1ccc(F)cc1 | < 3.00 | > 3.00 | > 3.00 |  | pIC50 (MCF-10A [4]): > 3.00
3 | C=C1C[C@@H](C(=O)OCC)NC1=O | < 3.00 | < 3.00 | < 3.00 | > 1000 | 
4 | C=C(C[C@H](NC(=O)OC(C)(C)C)C(=O)OC(C)(C)C)C(=O)NCc1ccc([N+](=O)[O-])cc1 | < 3.00 | > 3.00 | > 3.00 | > 1000 | 
5 | C=C(C[C@H](NC(=O)OC(C)(C)C)C(=O)OCC)C(=O)NC1CC1 | < 3.00 | < 3.00 | < 3.00 | > 1000 | 
6 | C=C(C[C@H](N)C(=O)O)C(=O)Nc1ccc(Cl)cc1 |  |  |  | > 1000 | IC50 at 24 h [6]: > 1000 µM
7 | C=C(C[C@H](N)C(=O)O)C(=O)Nc1ccc(F)cc1 |  |  |  | > 1000 | pIC50 [1]: 3.71; pIC50 [7]: 3.66; Activity (WSU-HN30): Dose-Dependent Effect; pIC50 [8]: 3.69; IC50 at 24 h [6]: > 1000 µM; Activity (BNC3): Dose-Dependent Effect; Activity (BNC6): Dose-Dependent Effect; pIC50 [2]: 3.74; Activity (WSU-HN31): Dose-Dependent Effect
8 | C=C(C[C@H](N)C(=O)O)C(N)=O |  |  |  | > 1000 | IC50 at 24 h [6]: > 1000 µM
9 | C=C(C[C@H](NC(=O)OC(C)(C)C)C(=O)OC(C)(C)C)C(=O)NCc1ccc(F)cc1 | < 3.00 | > 3.00 | > 3.00 | > 1000 | 
10 | CC/C(=C(\c1ccccc1)c1ccc(OCCN(C)C)cc1)c1ccccc1 [TAMOXIFEN] | > 3.00 | > 3.00 | > 3.00 |  | pIC50 (MCF-10A [9]): < 3.00; pIC50 (MCF-10A [4]): < 3.00
11 | C=C(C[C@H](N)C(=O)O)C(=O)NCc1ccc([N+](=O)[O-])cc1 |  |  |  | > 1000 | pIC50 [1]: 3.75; pIC50 [7]: 4.04; Activity (WSU-HN30): Dose-Dependent Effect; pIC50 [8]: 3.71; IC50 at 24 h [6]: > 1000 µM; Activity (BNC3): Dose-Dependent Effect; Activity (BNC6): Dose-Dependent Effect; pIC50 [2]: 3.81; Activity (WSU-HN31): Dose-Dependent Effect
12 | C=C1C[C@@H](C(=O)OCC)N(C(=O)OC(C)(C)C)C1=O | < 3.00 | < 3.00 | < 3.00 | > 1000 | 
13 | O=C(c1cc(Cc2n[nH]c(=O)c3ccccc23)ccc1F)N1CCN(C(=O)C2CC2)CC1 [OLAPARIB] | > 3.00 | > 3.00 | > 3.00 | > 1000 | pIC50 (MCF7 [10]): < 3.00; pIC50 (MCF-10A [9]): < 3.00
14 | C=C1C[C@@H](C(=O)OC(C)(C)C)N(C(=O)OC(C)(C)C)C1=O | < 3.00 | > 3.00 | < 3.00 | > 1000 | 
15 | C=C(C[C@H](N)C(=O)O)C(=O)N1CCCCC1 |  |  |  | > 1000 | pIC50 [1]: 3.70; pIC50 [7]: 4.01; Activity (WSU-HN30): Dose-Dependent Effect; pIC50 [8]: 3.68; IC50 at 24 h [6]: > 1000 µM; Activity (BNC3): Dose-Dependent Effect; Activity (BNC6): Dose-Dependent Effect; pIC50 [2]: 3.80; Activity (WSU-HN31): Dose-Dependent Effect
16 | C=C(C[C@H](NC(=O)OC(C)(C)C)C(=O)OCC)C(=O)NCc1ccc([N+](=O)[O-])cc1 | < 3.00 | < 3.00 | > 3.00 | > 1000 | 
17 | C=C(C[C@H](NC(=O)OC(C)(C)C)C(=O)OCC)C(=O)Nc1ccccc1 | < 3.00 | < 3.00 | < 3.00 | > 1000 | 

Row | Structure (SMILES) | pIC50 (MCF7 [3]) | pIC50 (MDA-MB-231) | pIC50 (SK-BR-3) | IC50 at 72 h [5] [µM] | other results
18 | C=C(C[C@H](NC(=O)OC(C)(C)C)C(=O)OCC)C(N)=O | < 3.00 | > 3.00 | > 3.00 | > 1000 | 
19 | C=C(C[C@H](N)C(=O)O)C(=O)Nc1ccccc1 |  |  |  | > 1000 | pIC50 [1]: 3.68; pIC50 (MCF7 [10]): < 3.00; pIC50 [7]: 4.03; Activity (WSU-HN30): Dose-Dependent Effect; pIC50 [8]: 3.70; IC50 at 24 h [6]: > 1000 µM; Activity (BNC3): Dose-Dependent Effect; Activity (BNC6): Dose-Dependent Effect; pIC50 [2]: 3.66; Activity (WSU-HN31): Dose-Dependent Effect
20 | C=C(C[C@H](NC(=O)OC(C)(C)C)C(=O)OCC)C(=O)N1CCCCC1 | < 3.00 | < 3.00 | < 3.00 | > 1000 | 
21 | C=C1C[C@@H](C(=O)OC(C)(C)C)NC1=O | < 3.00 | > 3.00 | < 3.00 | > 1000 | 
22 | C=C(C[C@H](N)C(=O)O)C(=O)NC1CC1 |  |  |  | > 1000 | pIC50 [1]: 3.73; pIC50 [7]: 3.98; Activity (WSU-HN30): Dose-Dependent Effect; pIC50 [8]: 3.71; IC50 at 24 h [6]: > 1000 µM; Activity (BNC3): Dose-Dependent Effect; Activity (BNC6): Dose-Dependent Effect; pIC50 [2]: 3.77; Activity (WSU-HN31): Dose-Dependent Effect
23 | C=C(C[C@H](NC(=O)OC(C)(C)C)C(=O)OC(C)(C)C)C(=O)Nc1ccccc1 | < 3.00 | > 3.00 | > 3.00 | > 1000 | 
24 | C=C(C[C@H](NC(=O)OC(C)(C)C)C(=O)OC(C)(C)C)C(=O)NCc1ccccc1 | < 3.00 | > 3.00 | > 3.00 | > 1000 | 
25 | C=C1C[C@@H](C(=O)O)NC1=O | < 3.00 | < 3.00 | < 3.00 | > 1000 | 
26 | C=C(C[C@H](NC(=O)OC(C)(C)C)C(=O)OC(C)(C)C)C(=O)N1CCCCC1 | > 3.00 | > 3.00 | > 3.00 | > 1000 | 
27 | C=C(C[C@H](N)C(=O)O)C(=O)NCc1ccccc1 |  |  |  | > 1000 | pIC50 [1]: 3.72; pIC50 (MCF7 [10]): < 3.00; pIC50 [7]: 3.92; Activity (WSU-HN30): Dose-Dependent Effect; pIC50 [8]: 3.70; IC50 at 24 h [6]: > 1000 µM; Activity (BNC3): Dose-Dependent Effect; Activity (BNC6): Dose-Dependent Effect; pIC50 [2]: 3.77; Activity (WSU-HN31): Dose-Dependent Effect
28 | C=C(C[C@H](NC(=O)OC(C)(C)C)C(=O)OC(C)(C)C)C(=O)NC1CC1 | > 3.00 | > 3.00 | > 3.00 | > 1000 | 
29 | C=C(C[C@H](NC(=O)OC(C)(C)C)C(=O)OCC)C(=O)NCc1ccccc1 | < 3.00 | < 3.00 | > 3.00 | > 1000 | 
30 | C=C(C[C@H](NC(=O)OC(C)(C)C)C(=O)OCC)C(=O)Nc1ccc(Cl)cc1 | < 3.00 | < 3.00 | > 3.00 | > 1000 | 
31 | C=C(C[C@H](NC(=O)OC(C)(C)C)C(=O)OCC)C(=O)Nc1ccc(F)cc1 | < 3.00 | < 3.00 | > 3.00 | > 1000 | 
32 | C=C(C[C@H](NC(=O)OC(C)(C)C)C(=O)OC(C)(C)C)C(N)=O | > 3.00 | < 3.00 | > 3.00 | > 1000 | 
33 | C=C(C[C@H](NC(=O)OC(C)(C)C)C(=O)OC(C)(C)C)C(=O)Nc1ccc(Cl)cc1 | < 3.00 | < 3.00 | < 3.00 | > 1000 | 
34 | C=C(C[C@H](NC(=O)OC(C)(C)C)C(=O)OCC)C(=O)NCc1ccc(F)cc1 | < 3.00 | < 3.00 | > 3.00 | > 1000 | 
